This assay relates to Mycobacterium tuberculosis. Description: Antitubercular activity against […] after 7 days by alamar blue assay. Type of assay: functional. Conditions: 168 h. In a few lines:
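M. bovis BCG stock, thawed with sonication/ice cycles, diluted to 8 × 10⁴ bacteria per mL in Tween albumin broth (Dubos/OADC). Compounds prepared in PBS (up to 5% DMSO) at double strength, filter-sterilised, serially diluted; tested in triplicate from […] start.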
In general terms: Alamar Blue is a resazurin reagent that responds to reducing activity.
The term MIC denotes the lowest concentration found to suppress growth. A higher MIC goes with a less susceptible organism. With `OC[C@H]1NC[C@H](O)[C@H]1O`, the MIC is > 3500 µM.

Turning to `OC[C@@H]1NC[C@@H](O)[C@@H]1O`, the minimum inhibitory concentration (MIC) was > 3500 µM.

On to `NC1CCCCCCCCCCC1`, for which it took 680 µM to inhibit growth (MIC).

As to `O=C1OC[C@H]2[C@@H](O)[C@@H](O)CN12`, the MIC is > 3500 µM.

Molecule `OC[C@@H](O)[C@H](O)[C@H](O)CNC1CCCCCCCCCCC1` had a minimum inhibitory concentration (MIC) of 160 µM.

For `C=C[C@@H](O)[C@H](O)CNCc1ccccc1`, the minimum inhibitory concentration (MIC) is > 500 µg/mL.

For `OC[C@@H]1NC[C@H](O)[C@@H]1O`, the MIC is > 3500 µM.

`C[C@H](O)[C@@H](O)[C@@H](O)[C@H](O)CNC1CCCCCCC1`: the minimal inhibitory concentration (MIC) is > 500 µg/mL.

As for `C=C[C@@H](O)[C@@H](O)CNCCCCCCCC`, the minimum inhibitory concentration (MIC) was 940 µM.

On to `C=C[C@@H](O)[C@@H](O)CNCc1ccccc1`, for which the minimal inhibitory concentration (MIC) is > 500 µg/mL.

As for `C=C[C@H](O)[C@@H](O)CNCc1ccccc1`, the MIC is > 500 µg/mL.

`C=C[C@@H](O)[C@@H](O)CN`: the MIC is > 3500 µM.

As for `C=C[C@@H](O)[C@H](O)CNC(c1ccccc1)c1ccccc1`, the lowest concentration to inhibit growth (MIC) was 1600 µM.

Molecule `C=C[C@@H](O)[C@@H](O)CNC(c1ccccc1)c1ccccc1` registered an MIC of 1600 µM.

`C[C@H](O)[C@@H](O)[C@@H](O)[C@H](O)CNC1CCCCCCCCCCC1` had an MIC of 680 µM.

On to `O=C1OC[C@H]2[C@@H](O)CCN12`, for which the MIC was > 3500 µM.

Turning to `O=C1OC[C@H]2[C@@H](O)[C@H](O)CN12`, the minimal inhibitory concentration (MIC) is > 3500 µM.

As to `C=C[C@@H](O)[C@H](O)CN(C)CCCCCCCCCCCCCCCC`, the lowest concentration to inhibit growth (MIC) was 22 µM.

In turn, `C=C[C@@H](O)[C@H](O)CNCCCCCCCC` came in with an MIC of 680 µM.

For `OC[C@@H]1NCC[C@@H]1O`, the minimal inhibitory concentration (MIC) was > 3500 µM.

`C=C[C@H](O)[C@@H](O)CNCCCCCCCC` gave an MIC of 940 µM.

For `C=C[C@H](O)[C@@H](O)CNC(c1ccccc1)c1ccccc1`, it took 440 µM to inhibit growth (MIC).

`C=C[C@H](OC)[C@H](CNC(c1ccccc1)c1ccccc1)OC`: the minimum inhibitory concentration (MIC) is 800 µM.

`C=C[C@@H](O)[C@H](O)CNCCCCCCCCCCCCCCCC`: 21 µM was the least that counted as inhibitory (MIC).

For `C=C[C@@H](O)[C@H](O)CNC[C@@H](O)[C@H](O)C=C`, the MIC is 2000 µM.

On to `C[C@H](O)[C@H](O)[C@@H](O)[C@@H](O)CNC1CCCCCCC1`, for which the MIC is > 500 µg/mL.

As to `C=C[C@@H](O)[C@H](O)CN(CCCC)CCCC`, the minimal inhibitory concentration (MIC) was > 500 µg/mL.

As for `OC[C@@H](O)[C@H](O)[C@H](O)CNC1CCCCC1`, the MIC was > 500 µg/mL.

As for `C=C[C@@H](O)[C@H](O)CNC12CC3CC(CC(C3)C1)C2`, the MIC is > 500 µg/mL.

On to `C=C[C@@H](O)CCN`, for which the MIC was > 3500 µM.

As to `C[C@H](O)[C@@H](O)[C@@H](O)[C@H](O)CNC1CCCCC1`, the minimal inhibitory concentration (MIC) was > 500 µg/mL.

Take `O=C1OC[C@@H]2[C@H](O)[C@@H](O)CN12`: the MIC was > 3500 µM.

`OC[C@@H](O)[C@H](O)[C@H](O)CNC12CC3CC(CC(C3)C1)C2`: the MIC was > 500 µg/mL.

With `C=C[C@@H](O)[C@H](O)CNC1CCCCCCCCCCC1`, the minimum inhibitory concentration (MIC) was found to be 200 µM.

In the case of `OC[C@@H](O)[C@H](O)[C@H](O)CNC1CCCCCCC1`, the minimum inhibitory concentration (MIC) is > 500 µg/mL.

With `C=C[C@H](O)[C@@H](O)CN`, the minimal inhibitory concentration (MIC) is > 3500 µM.

In the case of `C=C[C@@H](O)[C@H](O)CN`, the MIC is > 3500 µM.

In the case of `C=C[C@@H](O)[C@H](O)CNCCCCCCCCCCCCCC`, inhibition of growth (MIC) required 45 µM.

As for `NC(c1ccccc1)c1ccccc1` [AMINODIPHENYLMETHANE], the minimal inhibitory concentration (MIC) is 1360 µM.

`CC[C@@H](CO)NCCN[C@@H](CC)CO` [ETHAMBUTOL] returned an MIC of 39 µM.

In turn, `CCCCCCCCCCCCCCCCN` [HEXADECYLAMINE] gave an MIC of 130 µM.

`CCCCCCCCCCCCCCN` [TETRADECYLAMINE] came in with an MIC of 140 µM.

Source of the values: ChEMBL document CHEMBL3751768, “Synthesis and anti-tuberculosis activity of glycitylamines” (2016).
